Experimental data reported in ChEMBL document CHEMBL4819102, “SAR insights into TET2 catalytic domain inhibition: Synthesis of 2-Hydroxy-4-Methylene-pentanedicarboxylates” (Bioorg Med Chem, 2021).
The source made the active and inactive calls. The calls are words filed in the database; no cut-off is given here.

Experiments:
THP-1 [1] = assay: Inhibition of TET in human THP-1 cells assessed as reduction in 5hmc/5mc level at 25 uM incubated for 12 hrs by dot blot analysis relative to control; format: cell-based
Procedure, shortened: (§1)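 THP1 cells at 0.3x10^6/mL exposed 12 h to ester prodrugs (25, 50, 100 µM) with 100 µM sodium ascorbate. Genomic DNA denatured in NaOH/EDTA at 95 °C, two-fold serial dilutions dot-blotted, probed with anti-5hmC and anti-5mC antibodies, and loading checked by methylene blue. Inhibition taken from the 5hmC/5mC ratio; means of at least three experiments, below 5% reported not detected.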

THP-1 [2] = assay: Inhibition of TET in human THP-1 cells assessed as reduction in 5hmc/5mc level at 50 uM incubated for 12 hrs by dot blot analysis relative to control; format: cell-based; procedure, shortened: as §1
THP-1 [3] = assay: Inhibition of TET in human THP-1 cells assessed as reduction in 5hmc/5mc level at 100 uM incubated for 12 hrs by dot blot analysis relative to control; format: cell-based; procedure, shortened: as §1
[4] = Inhibition of TET (unknown origin); design: species or system Homo sapiens
[5] = molecular target: T1, Methylcytosine dioxygenase TET2 (Homo sapiens, UniProt Q6N021); assay: Potency index, ratio of IC50 of NOG to IC50 of compound for inhibition of recombinant human GST-tagged TET2 (1099 to 1936 residues) expressed in Escherichia coli BL21 (DE3)pLysS assessed as reduction in 5hmc level incubated for 2 hrs by ELISA
[6] = molecular target: T2, Methylcytosine dioxygenase TET1 (Homo sapiens, UniProt Q8NFU7); assay: Inhibition of recombinant human N-terminal Flag-tagged TET1 (1418 to 2136 residues) expressed in Baculovirus infected Sf9 cells assessed as reduction in 5hmc level incubated for 2 hrs by ELISA
[7] = molecular target: T3, Methylcytosine dioxygenase TET3 (Homo sapiens, UniProt O43151); assay: Inhibition of recombinant human N-terminal Flag-tagged C-terminal His-tagged TET3 (824 to 1795 residues) expressed in Baculovirus infected Sf9 cells assessed as reduction in 5hmc level incubated for 2 hrs by ELISA
[8] = molecular target: T1, Methylcytosine dioxygenase TET2; assay: Binding affinity to human recombinant TET2 (1099 to 1936) catalytic domain assessed as dissociation constant by micro-scale thermophoresis analysis
[9] = molecular target: T1, Methylcytosine dioxygenase TET2; assay: Reversible inhibition of recombinant human GST-tagged TET2 (1099 to 1936 residues) expressed in Escherichia coli BL21 (DE3)pLysS assessed as restoration of enzyme activity in presence of alpha-KG at 20 uM incubated for 2 hrs by ELISA
Procedure, shortened: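 TET2 catalytic domain (100 nM) preincubated with 12.5 µM inhibitor, then α-KG added at increasing concentrations. Anti-5hmC/HRP detection, TMB read at 450 nm; activity expressed relative.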

[10] = molecular target: T2, Methylcytosine dioxygenase TET1; assay: Inhibition of TET1 (unknown origin) at 10 mM in presence of alpha-KG relative to control
[11] = molecular target: T2, Methylcytosine dioxygenase TET1; assay: Inhibition of TET1 (unknown origin) at 50 mM in presence of alpha-KG relative to control
[12] = molecular target: T1, Methylcytosine dioxygenase TET2; settings: dose 10.0 mM
[13] = molecular target: T1, Methylcytosine dioxygenase TET2; settings: dose 50.0 mM
[14] = molecular target: T2, Methylcytosine dioxygenase TET1; assay: Inhibition of TET1 (unknown origin)
[15] = molecular target: T3, Methylcytosine dioxygenase TET3; assay: Inhibition of TET3 (unknown origin)
[16] = molecular target: T1, Methylcytosine dioxygenase TET2; assay: Inhibition of recombinant human GST-tagged TET2 (1099 to 1936 residues) expressed in Escherichia coli BL21 (DE3)pLysS assessed as reduction in 5hmc level incubated for 2 hrs by ELISA

T2 sequence (Q8NFU7 whole entry, the tested form may be a part): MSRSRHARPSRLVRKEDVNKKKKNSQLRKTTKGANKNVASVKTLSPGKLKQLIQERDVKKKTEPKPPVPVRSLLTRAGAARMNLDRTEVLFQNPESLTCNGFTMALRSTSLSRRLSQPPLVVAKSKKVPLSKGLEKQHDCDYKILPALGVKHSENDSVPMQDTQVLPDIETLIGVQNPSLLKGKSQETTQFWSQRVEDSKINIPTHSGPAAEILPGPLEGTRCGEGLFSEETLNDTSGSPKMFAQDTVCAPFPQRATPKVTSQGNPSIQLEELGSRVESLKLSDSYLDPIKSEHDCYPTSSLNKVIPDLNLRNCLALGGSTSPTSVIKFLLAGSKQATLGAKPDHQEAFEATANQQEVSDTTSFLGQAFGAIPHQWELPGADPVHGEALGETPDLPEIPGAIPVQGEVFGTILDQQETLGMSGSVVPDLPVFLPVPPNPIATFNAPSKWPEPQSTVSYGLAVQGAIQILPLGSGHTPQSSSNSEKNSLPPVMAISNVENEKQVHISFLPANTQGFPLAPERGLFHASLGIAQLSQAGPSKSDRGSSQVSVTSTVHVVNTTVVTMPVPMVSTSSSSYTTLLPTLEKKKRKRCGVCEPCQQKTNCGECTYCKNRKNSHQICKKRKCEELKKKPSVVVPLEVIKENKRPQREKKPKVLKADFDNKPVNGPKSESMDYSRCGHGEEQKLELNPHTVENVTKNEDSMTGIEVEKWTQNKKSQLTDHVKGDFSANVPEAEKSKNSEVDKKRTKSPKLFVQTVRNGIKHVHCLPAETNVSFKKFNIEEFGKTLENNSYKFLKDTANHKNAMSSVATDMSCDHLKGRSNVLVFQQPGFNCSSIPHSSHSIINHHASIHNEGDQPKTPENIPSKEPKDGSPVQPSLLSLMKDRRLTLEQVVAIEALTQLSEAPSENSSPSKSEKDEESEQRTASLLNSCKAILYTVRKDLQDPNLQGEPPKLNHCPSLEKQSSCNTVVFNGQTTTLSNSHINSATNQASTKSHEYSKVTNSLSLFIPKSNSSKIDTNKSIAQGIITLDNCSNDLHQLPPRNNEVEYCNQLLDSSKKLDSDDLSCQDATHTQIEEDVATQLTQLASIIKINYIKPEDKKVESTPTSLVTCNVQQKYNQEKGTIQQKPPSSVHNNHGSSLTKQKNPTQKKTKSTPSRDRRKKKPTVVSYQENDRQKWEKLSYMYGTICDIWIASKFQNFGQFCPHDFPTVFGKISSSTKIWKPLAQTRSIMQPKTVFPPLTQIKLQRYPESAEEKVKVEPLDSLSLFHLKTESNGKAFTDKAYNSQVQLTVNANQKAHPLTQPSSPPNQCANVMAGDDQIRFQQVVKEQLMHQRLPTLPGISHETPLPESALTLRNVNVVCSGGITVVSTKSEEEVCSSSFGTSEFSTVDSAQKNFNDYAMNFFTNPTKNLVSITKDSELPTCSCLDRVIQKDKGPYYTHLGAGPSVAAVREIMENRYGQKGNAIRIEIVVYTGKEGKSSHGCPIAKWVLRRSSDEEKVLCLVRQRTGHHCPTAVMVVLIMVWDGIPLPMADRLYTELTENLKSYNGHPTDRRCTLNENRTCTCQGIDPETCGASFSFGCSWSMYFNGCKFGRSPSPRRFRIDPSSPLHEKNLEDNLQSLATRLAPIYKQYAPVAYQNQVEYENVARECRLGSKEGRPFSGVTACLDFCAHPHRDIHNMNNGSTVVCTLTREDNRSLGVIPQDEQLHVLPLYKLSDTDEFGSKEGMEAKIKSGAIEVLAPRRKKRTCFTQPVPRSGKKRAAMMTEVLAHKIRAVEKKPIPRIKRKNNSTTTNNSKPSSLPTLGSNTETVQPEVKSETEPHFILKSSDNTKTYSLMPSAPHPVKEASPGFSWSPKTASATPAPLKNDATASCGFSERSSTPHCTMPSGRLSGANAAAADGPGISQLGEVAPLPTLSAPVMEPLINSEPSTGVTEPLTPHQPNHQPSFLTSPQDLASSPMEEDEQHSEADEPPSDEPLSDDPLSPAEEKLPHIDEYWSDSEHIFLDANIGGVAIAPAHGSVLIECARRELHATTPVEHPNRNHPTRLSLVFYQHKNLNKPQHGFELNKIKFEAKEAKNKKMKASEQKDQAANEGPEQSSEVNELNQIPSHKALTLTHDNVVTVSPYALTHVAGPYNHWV

SMILES	inhibition (THP-1 [1]) [%]	inhibition (THP-1 [2]) [%]	inhibition (THP-1 [3]) [%]	other results
C=C(CC(F)C(=O)OCC)C(=O)OCC (racemic)	9	11	41	
COC(=O)C(=O)CC(C)C(=O)OC (centres undefined)	< 5	< 5	< 5	
C=C(CC(F)(F)C(=O)OCC)C(=O)OCC	12	20	29	
CCOC(=O)C(=O)CC1(C(=O)OCC)CC1	19	29	33	
COC(=O)/C=C/C(=O)OC	< 5	21	33	
CCC(CC(=O)C(=O)OC)C(=O)OC (centres undefined)	< 5	< 5	< 5	
COC(=O)CCC(=O)OC	< 5	7	15	
C=C(CC(O)(CC)C(=O)OCC)C(=O)OCC (racemic)	29	45	48	
CCOC(=O)C(O)CC1(C(=O)OCC)CC1 (racemic)	< 5	< 5	< 5	
O=C(O)CNC(=O)C(=O)O [N-OXALYLGLYCINE]				IC50 [4]: 80 µM
O=C(O)/C=C/C(=O)O [FUMARIC ACID]				IC50 [4]: 2400 µM
C=C(CC(Cl)C(=O)OC)C(=O)OC (centres undefined)	40	54	66	
C=C(CC(O)C(=O)O)C(=O)O (centres undefined)				Ratio IC50 [5]: 2; IC50 [6]: 1.5 µM; IC50 [7]: 8.8 µM; Kd [8]: 0.3 µM; inhibition [9]: Active
CCOC(=O)C(C)CC(F)(F)C(=O)OCC (centres undefined)	14	9	22	
O=C(O)CC[C@@H](O)C(=O)O				IC50 [4]: 6400 µM; inhibition [10]: 28%; inhibition [11]: 47%; inhibition [12]: 33%; inhibition [13]: 83%
C=C(CC(O)(C(=O)OCC)C(F)(F)F)C(=O)OCC (racemic)	49	67	79	
O=C(C[C@@H](O)CCc1ccc(O)c(O)c1)O[C@@H]1Cc2c(O)cc(O)cc2C[C@@H]1c1ccc(O)c(O)c1				IC50 [14]: 3.48 µM; IC50 [15]: 2.31 µM
C=C(CC(C)(O)C(=O)OCC)C(=O)OCC (racemic)	54	71	80	

SMILES	inhibition (THP-1 [1]) [%]	inhibition (THP-1 [2]) [%]	inhibition (THP-1 [3]) [%]	other results
C=C(NC(C)=O)C(=O)OC	< 5	< 5	< 5	
C=C(CCC(=O)OC)C(=O)OC	< 5	7	22	
O=C(O)CC[C@H](O)C(=O)O				IC50 [4]: 3600 µM
C=C(C[C@H](O)C(=O)O)C(=O)O				IC50 [16]: 10.5 µM; Ratio IC50 [5]: 2
COC(=O)CNC(=O)C(=O)OC	56	62	64	
C=C(CC(C)O)C(=O)OCC (racemic)	15	27	47	
C=C(CC(=O)C(=O)OCC)C(=O)OCC	< 5	27	44	
CCOC(=O)C(C)CC(O)C(=O)OCC (racemic)	< 5	14	41	
C=C(C[C@@H](O)C(=O)O)C(=O)O				IC50 [16]: 11 µM; Ratio IC50 [5]: 2
COC(=O)CCC(=O)C(=O)OC	< 5	< 5	< 5	
C=C(CC(O)C(=O)OCC)C(=O)OCC (racemic)	55	68	73	
COC(=O)CCC(O)C(=O)OC (centres undefined)	9	18	29	
O=C(O)CCC(=O)O [SUCCINIC ACID]				IC50 [4]: 2800 µM
COC(=O)/C=C/C(=O)C(=O)OC	7	17	34	
O=C(O)/C=C/C(=O)C(=O)O				IC50 [16]: 107 µM
CC(C)CC(NC(=O)C(=O)O)C(=O)O (centres undefined)				IC50 [4]: 18.1 µM
C=C(CC(O)(C(=O)OCC)C(C)C)C(=O)OCC (racemic)	17	37	43	
